Experimental data from ChEMBL document CHEMBL1641579, “Synthesis and biological evaluation of 7-substituted-1-(3-bromophenylamino)isoquinoline-4-carbonitriles as inhibitors of myosin light chain kinase and epidermal growth factor receptor” (Bioorg Med Chem, 2011).
Blank lines part the entries; values can stand above or below the molecule they belong to. Calls of active or inactive are those of the source. The rule behind the calls is not given here.

What was measured:
[1] = target: Myosin light chain kinase, smooth muscle (Homo sapiens, UniProt Q15746); assay: Competitive inhibition of MLCK by Lineweaver-Burk plot analysis
In short: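 Double-reciprocal (1/V vs 1/[ATP]) kinetics using the HTRF phosphorylation read-out with Ca2+/calmodulin. Conditions: 375 nM STK1 peptide substrate, ATP at 80, 110 and 140 µM, inhibitor at 0, 1, 5 and 10 µM. Reaction velocities plotted to determine the mode of inhibition.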

Calu-6 = assay: Growth inhibition of human Calu6 cells assessed as ATP level after 96 hrs by CellTiter-Glo assay; type: functional; conditions: Calu-6, 96 h
In short: (§1)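 NSCLC lines maintained as in earlier work and authenticated by mutational analysis and SNP arrays. Cells were plated in 384-well format and allowed 24 h before compound addition as 10 threefold serial dilutions (DMSO stocks). After 96 h, viability was read as cellular ATP by CellTiter-Glo. GI50 was fitted with an R package.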

NCI-H596 = assay: Growth inhibition of human NCI-H596 cells assessed as ATP level after 96 hrs by CellTiter-Glo assay; type: functional; conditions: NCI-H596, 96 h
[2] = Growth inhibition of human NCI-H2077 cells assessed as ATP level after 96 hrs by CellTiter-Glo assay; type: functional; conditions: NCI-H2077, 96 h
[3] = Growth inhibition of human HCC2429 cells assessed as ATP level after 96 hrs by CellTiter-Glo assay; type: functional; conditions: HCC2429, 96 h; in short: as §1
[4] = Growth inhibition of human HCC515 cells assessed as ATP level after 96 hrs by CellTiter-Glo assay; type: functional; conditions: HCC515, 96 h; in short: as §1
NCI-H1734 = assay: Growth inhibition of human NCI-H1734 cells assessed as ATP level after 96 hrs by CellTiter-Glo assay; type: functional; conditions: NCI-H1734, 96 h; in short: as §1
[5] = Growth inhibition of human HCC461 cells assessed as ATP level after 96 hrs by CellTiter-Glo assay; type: functional; conditions: HCC461, 96 h; in short: as §1
Calu-1 = assay: Growth inhibition of human Calu1 cells assessed as ATP level after 96 hrs by CellTiter-Glo assay; type: functional; conditions: Calu-1, 96 h; in short: as §1
[6] = Growth inhibition of human HCC4006 cells assessed as ATP level after 96 hrs by CellTiter-Glo assay; type: functional; conditions: HCC4006, 96 h; in short: as §1
NCI-H322M = assay: Growth inhibition of human NCI-H322M cells assessed as ATP level after 96 hrs by CellTiter-Glo assay; type: functional
[7] = Growth inhibition of human HCC1171 cells assessed as ATP level after 96 hrs by CellTiter-Glo assay; type: functional; conditions: HCC1171, 96 h; in short: as §1
[8] = Growth inhibition of human NCI-H2887 cells assessed as ATP level after 96 hrs by CellTiter-Glo assay; type: functional; conditions: NCI-H2887, 96 h
NCI-H1395 = assay: Growth inhibition of human NCI-H1395 cells assessed as ATP level after 96 hrs by CellTiter-Glo assay; type: functional; conditions: NCI-H1395, 96 h; in short: as §1
[9] = Growth inhibition of human NCI-H1568 cells assessed as ATP level after 96 hrs by CellTiter-Glo assay; type: functional; conditions: NCI-H1568, 96 h; in short: as §1
[10] = Growth inhibition of human HCC193 cells assessed as ATP level after 96 hrs by CellTiter-Glo assay; type: functional; conditions: HCC193, 96 h; in short: as §1
NCI-H1563 = assay: Growth inhibition of human NCI-H1563 cells assessed as ATP level after 96 hrs by CellTiter-Glo assay; type: functional; conditions: NCI-H1563, 96 h; in short: as §1
NCI-H2030 = assay: Growth inhibition of human NCI-H2030 cells assessed as ATP level after 96 hrs by CellTiter-Glo assay; type: functional; conditions: NCI-H2030, 96 h
[11] = Growth inhibition of human HCC827 cells assessed as ATP level after 96 hrs by CellTiter-Glo assay; type: functional; conditions: HCC827, 96 h; in short: as §1
NCI-H2052 = assay: Growth inhibition of human NCI-H2052 cells assessed as ATP level after 96 hrs by CellTiter-Glo assay; type: functional; conditions: NCI-H2052, 96 h
[12] = Growth inhibition of human H820 cells assessed as ATP level after 96 hrs by CellTiter-Glo assay; type: functional; conditions: NCI-H820, 96 h; in short: as §1
[13] = Growth inhibition of human HCC2450 cells assessed as ATP level after 96 hrs by CellTiter-Glo assay; type: functional; in short: as §1
NCI-H661 = assay: Growth inhibition of human NCI-H661 cells assessed as ATP level after 96 hrs by CellTiter-Glo assay; type: functional; conditions: NCI-H661, 96 h
[14] = Growth inhibition of human HCC366 cells assessed as ATP level after 96 hrs by CellTiter-Glo assay; type: functional; conditions: HCC366, 96 h; in short: as §1
[15] = Growth inhibition of human H23 cells assessed as ATP level after 96 hrs by CellTiter-Glo assay; type: functional; conditions: NCI-H23, 96 h; in short: as §1
NCI-H1792 = assay: Growth inhibition of human NCI-H1792 cells assessed as ATP level after 96 hrs by CellTiter-Glo assay; type: functional; conditions: NCI-H1792, 96 h
In short: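 NSCLC lines maintained as previously described, authenticated by mutational analysis and SNP arrays. Cells seeded and incubated 24 h, then given compound (DMSO stocks) as 10 threefold serial dilutions. Viability read after 96 h as cellular ATP content (CellTiter-Glo). GI50 derived by curve fitting of half-maximal inhibition.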

NCI-H1650 = assay: Growth inhibition of human NCI-H1650 cells assessed as ATP level after 96 hrs by CellTiter-Glo assay; type: functional; conditions: NCI-H1650, 96 h; in short: as §1
A549 = assay: Growth inhibition of human A549 cells assessed as ATP level after 96 hrs by CellTiter-Glo assay; type: functional; conditions: A549, 96 h; in short: as §1
NCI-H2228 = assay: Growth inhibition of human NCI-H2228 cells assessed as ATP level after 96 hrs by CellTiter-Glo assay; type: functional; conditions: NCI-H2228, 96 h
[16] = Growth inhibition of human NCI-H1781 cells assessed as ATP level after 96 hrs by CellTiter-Glo assay; type: functional; conditions: NCI-H1781, 96 h; in short: as §1
[17] = Growth inhibition of human NCI-H2882 cells assessed as ATP level after 96 hrs by CellTiter-Glo assay; type: functional; conditions: NCI-H2882, 96 h
NCI-H522 = assay: Growth inhibition of human NCI-H522 cells assessed as ATP level after 96 hrs by CellTiter-Glo assay; type: functional; conditions: NCI-H522, 96 h
[18] = Growth inhibition of human NCI-H2110 cells assessed as ATP level after 96 hrs by CellTiter-Glo assay; type: functional; conditions: NCI-H2110, 96 h
[19] = Growth inhibition of human HCC364 cells assessed as ATP level after 96 hrs by CellTiter-Glo assay; type: functional; conditions: HCC364, 96 h; in short: as §1
[20] = Growth inhibition of human HCC1833 cells assessed as ATP level after 96 hrs by CellTiter-Glo assay; type: functional; in short: as §1
[21] = Growth inhibition of human HCC2279 cells assessed as ATP level after 96 hrs by CellTiter-Glo assay; type: functional; in short: as §1

Myosin light chain kinase, smooth muscle, sequence (Q15746 whole entry): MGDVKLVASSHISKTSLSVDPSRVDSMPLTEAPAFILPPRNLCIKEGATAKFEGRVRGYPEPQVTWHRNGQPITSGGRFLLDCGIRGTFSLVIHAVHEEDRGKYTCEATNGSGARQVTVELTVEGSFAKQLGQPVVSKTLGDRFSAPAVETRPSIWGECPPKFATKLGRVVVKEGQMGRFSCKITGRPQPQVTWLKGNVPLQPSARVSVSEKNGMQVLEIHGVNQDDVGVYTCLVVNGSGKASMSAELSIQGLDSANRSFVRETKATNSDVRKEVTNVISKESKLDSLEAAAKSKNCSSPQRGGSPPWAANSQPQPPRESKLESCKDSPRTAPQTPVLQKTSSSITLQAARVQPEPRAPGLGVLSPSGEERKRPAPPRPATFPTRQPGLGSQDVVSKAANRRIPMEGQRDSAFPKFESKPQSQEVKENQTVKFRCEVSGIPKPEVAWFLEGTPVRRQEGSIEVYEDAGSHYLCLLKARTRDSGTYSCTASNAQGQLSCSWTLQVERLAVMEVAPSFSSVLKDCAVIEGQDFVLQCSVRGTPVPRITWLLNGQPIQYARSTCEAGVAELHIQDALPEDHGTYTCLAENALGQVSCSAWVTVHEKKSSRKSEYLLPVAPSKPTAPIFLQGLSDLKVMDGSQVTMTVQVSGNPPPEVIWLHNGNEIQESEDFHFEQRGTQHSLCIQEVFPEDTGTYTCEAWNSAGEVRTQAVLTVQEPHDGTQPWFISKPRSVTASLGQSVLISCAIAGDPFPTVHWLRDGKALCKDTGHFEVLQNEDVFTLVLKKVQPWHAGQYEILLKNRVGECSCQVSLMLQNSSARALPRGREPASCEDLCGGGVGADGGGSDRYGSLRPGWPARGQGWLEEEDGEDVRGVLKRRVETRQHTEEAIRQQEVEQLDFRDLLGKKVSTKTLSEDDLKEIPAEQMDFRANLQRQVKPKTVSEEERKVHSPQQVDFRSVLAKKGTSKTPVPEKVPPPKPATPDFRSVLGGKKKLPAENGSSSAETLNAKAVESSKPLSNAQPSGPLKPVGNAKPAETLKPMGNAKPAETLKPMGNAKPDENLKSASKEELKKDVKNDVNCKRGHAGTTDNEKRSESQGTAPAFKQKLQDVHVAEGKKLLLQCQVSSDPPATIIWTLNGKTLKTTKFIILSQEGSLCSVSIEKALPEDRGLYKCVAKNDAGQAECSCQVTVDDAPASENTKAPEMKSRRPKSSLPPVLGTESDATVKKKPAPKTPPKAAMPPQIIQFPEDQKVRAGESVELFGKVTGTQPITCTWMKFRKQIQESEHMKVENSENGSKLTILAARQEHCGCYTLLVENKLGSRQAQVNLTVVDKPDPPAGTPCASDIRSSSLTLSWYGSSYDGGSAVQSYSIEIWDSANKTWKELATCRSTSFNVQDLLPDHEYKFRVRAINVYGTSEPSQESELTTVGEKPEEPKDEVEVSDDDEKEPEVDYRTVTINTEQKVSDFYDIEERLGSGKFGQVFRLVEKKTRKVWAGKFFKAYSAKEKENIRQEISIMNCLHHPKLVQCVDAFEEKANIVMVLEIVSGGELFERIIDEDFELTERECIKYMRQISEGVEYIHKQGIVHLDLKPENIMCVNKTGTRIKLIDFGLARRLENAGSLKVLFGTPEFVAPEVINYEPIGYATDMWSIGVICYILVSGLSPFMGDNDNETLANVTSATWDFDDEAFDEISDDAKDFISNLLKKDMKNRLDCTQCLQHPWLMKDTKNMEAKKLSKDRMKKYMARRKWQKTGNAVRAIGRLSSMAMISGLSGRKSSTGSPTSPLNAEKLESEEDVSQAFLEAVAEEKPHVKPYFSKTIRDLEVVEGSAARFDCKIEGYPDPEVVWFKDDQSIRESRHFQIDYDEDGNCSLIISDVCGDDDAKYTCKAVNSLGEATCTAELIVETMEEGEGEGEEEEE

- inhibition [1]: Active
SMILES: CN1CCN(CCC(=O)Nc2ccc3c(C#N)cnc(Nc4cccc(Br)c4)c3c2)CC1

- GI50 (Calu-6): 16.4 µM
- GI50 (NCI-H596): 19.5 µM
- GI50 (NCI-H1734): 24.3 µM
- GI50 (Calu-1): 19.7 µM
- GI50 (NCI-H322M): 21.4 µM
- GI50 (NCI-H1395): 31.3 µM
- GI50 (NCI-H1563): 30.9 µM
- GI50 (NCI-H2030): 34.3 µM
- GI50 (NCI-H2052): 21.6 µM
- GI50 (NCI-H661): 14 µM
- GI50 (NCI-H1792): 26.3 µM
- GI50 (NCI-H1650): 15.7 µM
- GI50 (A549): 40 µM
- GI50 (NCI-H2228): 21.9 µM
- GI50 (NCI-H522): 17.2 µM
SMILES: CN(C)C/C=C/C(=O)Nc1ccc2c(C#N)cnc(Nc3cccc(Br)c3)c2c1
- GI50 [2]: 13.2 µM
- GI50 [3]: 19.5 µM
- GI50 [4]: 20.4 µM
- GI50 [5]: 16 µM
- GI50 [6]: 13.3 µM
- GI50 [7]: 17.4 µM
- GI50 [8]: 15.5 µM
- GI50 [9]: 30.9 µM
- GI50 [10]: 15.3 µM
- GI50 [11]: 14.3 µM
- GI50 [12]: 12.9 µM
- GI50 [13]: 22.9 µM
- GI50 [14]: 16.6 µM
- GI50 [15]: 29.9 µM
- GI50 [16]: 10.1 µM
- GI50 [17]: 23.7 µM
- GI50 [18]: 13.2 µM
- GI50 [19]: 21.9 µM
- GI50 [20]: 16.8 µM
- GI50 [21]: 10.6 µM
